From ChEMBL document CHEMBL3228027, “Synthesis and estrogenic properties of 17-epi-ethynylestradiol and its ether derivatives epimestranol and epiquinestrol” (J Med Chem, 1979)
Calls of active or inactive are those of the source. The rule behind the calls is not given here.

Key:
Oryctolagus cuniculus [1] = species on record: Oryctolagus cuniculus; assay: Displacement of 17beta-[3H]estradiol from rabbit uterine estrogen receptor after 16 to 18 hrs by liquid scintillation counting relative to ethynylestradiol
Method in brief: (§1)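 Rabbit uterine cytosol, 0.7 μg protein per tube, with 16000 dpm 17β-[3H]estradiol (113 Ci/mmol) in Tris-HCl pH 8.0, 0.001 M EDTA, 0.25 M sucrose. Eight concentrations from 1 × 10^-10 to 1 × 10^-4 M were run in duplicate and incubated 16-18 h at 4 °C. Bound and free were separated with dextran-coated charcoal, bound radioactivity was read by liquid scintillation, and results were compared with standards.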

Rattus norvegicus [2] = assay: Induction of vaginal cornification in ovariectomized mature rat at 5 to 10 mg/kg, po administered with sesame oil by Allen-Doisy method relative to control; type: functional; conditions: dose mg/kg 5-10
Method in brief: (§2)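 Allen-Doisy test in ovariectomized mature rats, 14-59 rats per compound and 4-20 per group. Dose ranges were set from the uterotropic results. A smear counted as positive if it was mainly nucleated or cornified epithelial cells with no leucocytes. Results are given as the dose ranges giving positive smears.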

Rattus norvegicus [3] = assay: Antiestrogenic activity in ethynylestradiol-stimulated immature rat assessed as doubling of uterine weight up to 3 mg/kg, po administered for three days by uterotropic assay; type: functional, organism-based; parameters: dose 3 mg/kg
Method in brief: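 Modified Edgren–Calhoun method in immature rats. The test material was given orally for 3 days together with enough ethynylestradiol to double uterine weight, and uterine weight was the end point.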

[4] = Displacement of 17beta-[3H]estradiol from rabbit uterine estrogen receptor after 16 to 18 hrs by liquid scintillation counting; parameters: species or system Oryctolagus cuniculus; method in brief: as §1
Oryctolagus cuniculus [5] = species on record: Oryctolagus cuniculus; assay: Displacement of 17beta-[3H]estradiol from rabbit uterine estrogen receptor at 1 x 10^-4 M after 16 to 18 hrs by liquid scintillation counting; method in brief: as §1
Rattus norvegicus [6] = assay: Estrogenic activity in immature rat administered orally with sesame oil as three doses by uterotropic assay relative to ethynylestradiol; type: functional
Method in brief: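 Six-point oral assay in immature rats, with three doses of ethynylestradiol standard and three doses of test compound in sesame oil, 9-15 rats per dose group. Dose-response lines were checked for linearity and parallelism. Relative potency and 95% confidence limits were computed, and values are combined from three assays.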

Rattus norvegicus [7] = assay: Induction of vaginal cornification in ovariectomized mature rat at 10 to 20 mg/kg, po administered with sesame oil by Allen-Doisy method relative to control; type: functional; conditions: dose mg/kg 10-20; method in brief: as §2
Rattus norvegicus [8] = assay: Induction of vaginal cornification in ovariectomized mature rat at 0.25 to 0.5 mg/kg, po administered with sesame oil by Allen-Doisy method relative to control; type: functional; conditions: dose mg/kg 0.25-0.5; method in brief: as §2
Rattus norvegicus [9] = assay: Induction of vaginal cornification in ovariectomized mature rat at 0.025 to 0.1 mg/kg, po administered with sesame oil by Allen-Doisy method relative to control; type: functional; conditions: dose mg/kg 0.025-0.1; method in brief: as §2
Rattus norvegicus [10] = assay: Induction of vaginal cornification in ovariectomized mature rat at 0.005 to 0.010 mg/kg, po administered with sesame oil by Allen-Doisy method relative to control; type: functional; conditions: dose mg/kg 0.005-0.010; method in brief: as §2

Ratio (Oryctolagus cuniculus [1]) | IC50 [4] [nM] | inhibition (Oryctolagus cuniculus [5]) | Structure (SMILES) | Ratio (Rattus norvegicus [6]) | Activity (Rattus norvegicus [9]) [%] | further results
0.016 | 15 |  | C#C[C@@]1(O)CC[C@H]2[C@@H]3CCc4cc(O)ccc4[C@H]3CC[C@@]21C |  |  | Activity (Rattus norvegicus [2]): 0%; Activity (Rattus norvegicus [3]): inactive
 |  | inactive | C#C[C@@]1(O)CC[C@H]2[C@@H]3CCc4cc(OC)ccc4[C@H]3CC[C@@]21C | 0.0023 |  | Activity (Rattus norvegicus [7]): 0%
 |  | inactive | C#C[C@@]1(O)CC[C@H]2[C@@H]3CCc4cc(OC5CCCC5)ccc4[C@H]3CC[C@@]21C | 0.05 |  | Activity (Rattus norvegicus [8]): 25%
 | 0.24 |  | C#C[C@]1(O)CC[C@H]2[C@@H]3CCc4cc(O)ccc4[C@H]3CC[C@@]21C [ETHINYL ESTRADIOL] |  | 10 | 
0.0012 | 200 |  | C#C[C@]1(O)CC[C@H]2[C@@H]3CCc4cc(OC)ccc4[C@H]3CC[C@@]21C [MESTRANOL] | 0.84 | 11 | 
4e-05 | 6000 |  | C#C[C@]1(O)CC[C@H]2[C@@H]3CCc4cc(OC5CCCC5)ccc4[C@H]3CC[C@@]21C [QUINESTROL] | 1.66 |  | Activity (Rattus norvegicus [10]): 40%
